According to ChEMBL document CHEMBL5046273, “Development of a Novel, Small-Molecule Brain-Penetrant Histone Deacetylase Inhibitor That Enhances Spatial Memory Formation in Mice” (J Med Chem, 2022):
Active and inactive are the calls of the source. No cut-off for these calls is given here.

Legend:
Histone deacetylase 2 [1] = target: T1, Histone deacetylase 2 (Homo sapiens, UniProt Q92769); assay: Inhibition of recombinant human full-length HDAC2 preincubated for 20 mins with DTT followed by enzyme addition and measured after 10 mins by Glo-luminescence assay
Procedure, shortened: (§1)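 Compounds were serially diluted and incubated with enzyme for 10 min. HDAC-Glo I/II substrate/developer was then added, and luminescence read after 40 min at 23 °C. IC50 from four-parameter fits from two independent titrations, mean ± SD.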

Histone deacetylase 2 [2] = target: T1, Histone deacetylase 2; assay: Inhibition of recombinant human full-length HDAC2 incubated for 10 mins by Glo-luminescence assay; procedure, shortened: as §1
DU-145 = assay: Cytotoxicity against human DU-145 cells assessed as reduction in cell viability at 0.00125 to 100 uM incubated for 48 hrs by MTT assay; type: functional, cell-based; conditions: dose 0.00125-100 µM
Procedure, shortened: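 DU145 cells in DMEM with 10% FBS were seeded at 14 000 cells/well and allowed to adhere for 24 h. Test agents were diluted from 10 mM DMSO stocks (100, 50, 25 µM; 10, 5, 1.25 nM) and applied in triplicate for 48 h at 37 °C, 5% CO2, with DMSO as vehicle. Read-out was 250 µg/mL MTT for 4 h, DMSO solubilization, and A570 with 690 nm reference. Values normalized to DMSO.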

T1 sequence (Q92769 whole entry): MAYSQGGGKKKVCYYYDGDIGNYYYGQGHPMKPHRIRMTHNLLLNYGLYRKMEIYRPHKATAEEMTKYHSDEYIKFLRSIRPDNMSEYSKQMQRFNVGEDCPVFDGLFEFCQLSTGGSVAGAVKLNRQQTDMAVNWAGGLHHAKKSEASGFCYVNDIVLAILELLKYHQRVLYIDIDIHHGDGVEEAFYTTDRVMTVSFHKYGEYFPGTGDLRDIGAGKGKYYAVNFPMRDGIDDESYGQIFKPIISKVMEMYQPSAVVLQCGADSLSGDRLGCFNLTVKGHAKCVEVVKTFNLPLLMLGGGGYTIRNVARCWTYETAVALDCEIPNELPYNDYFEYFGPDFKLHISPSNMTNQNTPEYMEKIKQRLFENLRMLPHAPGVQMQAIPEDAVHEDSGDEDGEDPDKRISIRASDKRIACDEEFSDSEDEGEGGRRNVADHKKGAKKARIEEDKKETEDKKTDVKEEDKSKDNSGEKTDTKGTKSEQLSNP

IC50 (Histone deacetylase 2 [1]): 18 µM
IC50 (Histone deacetylase 2 [2]): > 100 µM
SMILES: CC(C)(C)NC(=O)CC(O)/C=C/CCSSCC/C=C/C(O)CC(=O)NC(C)(C)C (stereo not drawn)
Activity (DU-145): inactive
